Sampled rows, rich in hits. Any-hit rate of the full collection: about 0.96%.
AGP1 TOR yeast – yeast TOR pathway AGP1-GFP modulation. S. cerevisiae AGP1-GFP multiplex flow cytometry, 3 h; GFP as percent of DMSO wells. GFP response vs DMSO, % at 10 µM. hit rate 0.02% among 320,000. AID 2066;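 active = GFP response relative to DMSO above a set limit, near screen average plus 3 SD, cut at about 150% in these data; inconclusive = fewer than 70 cells counted for the yeast strain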;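 note: median GFP channel fluorescence of the gated AGP1 strain per well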
RPL19A TOR yeast – alters RPL19A-GFP fluorescence in TOR pathway yeast screen; S. cerevisiae RPL19A-GFP strain, flow cytometry, 3 h; active compounds read low; percent response vs DMSO, % at 10 µM; hit rate 0.3% among 330,000; AID 2025;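 active = percent response vs DMSO below 50%; inconclusive = fewer than 70 events counted for the yeast strain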;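 note: median channel GFP fluorescence of the barcoded RPL19A-GFP strain; ratio of sample median GFP to plate DMSO average so 100% = DMSO; lower means less RPL19A-GFP as with rapamycin TOR inhibition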
T cell modulator – T cell immune modulation candidate. 2C CD8+ T cell-vesicle binding, flow cytometry; active compounds read low. response (vesicle binding), % at 7 µM. hit rate 0.068% among 330,000;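 active = response, share of CD8 T cells binding vesicles, and their 90th percentile fluorescence all below set limits, cut at about 80% in these data, passing the limit was not always enough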;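 note: values below 100% mean blocked vesicle binding to the CD8+ T cells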
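Benchmarks: naked versus QL9-loaded vesicles / Assay system: purified 2C TCR transgenic mouse naive CD8+ T cells / Technique: high-throughput flow cytometry with anti-B7-1 and anti-CD8 staining / Timing: Cell–vesicle co-incubation 1.5 h at 37 °C, staining 20 min on ice / Read-out: percent CD8+ FL2 mean versus row control / Probe or stimulus: QL9-loaded Drosophila micro-vesicles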
LAP4-GFP MLPCN – alters LAP4-GFP fluorescence in TOR pathway yeast screen | S. cerevisiae LAP4-GFP multiplex, flow cytometry GFP, 3 h; median GFP as percent of DMSO wells | GFP response vs DMSO, % at 10 µM | hit rate 0.34% among 320,000 | AID 2023;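 active = GFP response vs DMSO above a set limit, about the screen mean plus 3 SD, cut at about 150% in these data; inconclusive = under 70 cell events counted for the yeast strain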
CIT2 TOR yeast – yeast TOR pathway CIT2-GFP modulation; S. cerevisiae CIT2-GFP strain, flow cytometry, 3 h; 100 means same as DMSO wells; hit rate 0.065% among 320,000; AID 2029; GFP response vs DMSO, % at 10 µM;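 active = GFP response relative to DMSO above a set limit, near the screen mean plus 3 SD, cut at about 150% in these data; inconclusive = Fewer than 70 cells measured for a yeast strain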;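 note: ratio of well median GFP fluorescence to mean of DMSO wells on the plate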
MEP2 TOR yeast – modulators of TOR pathway MEP2-GFP in S. cerevisiae; S. cerevisiae MEP2-GFP strain, flow cytometry GFP, 3 h; 100% = DMSO control level; GFP response vs DMSO, % at 10 µM; hit rate 0.51% among 330,000;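 active = GFP response versus DMSO above a set limit, roughly screen mean plus 3 SD, cut at about 180% in these data; inconclusive = fewer than 70 cells counted for a yeast strain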;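 note: median GFP fluorescence of the barcode-gated MEP2-GFP cells per well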
Active calls of the source: *; ? = inconclusive; . = no result given; + = active, no number; [ ] = remark or other dose.

SMILES	AGP1 TOR yeast	RPL19A TOR yeast	T cell modulator	LAP4-GFP MLPCN	CIT2 TOR yeast	MEP2 TOR yeast
CCC1(c2ccccc2)NC(=O)N(CC(=O)Nc2ccc(N3CCOCC3)cc2)C1=O (configuration not stated)	102.2	101.2	238.3	103.8	97.2	102.6
Cc1c(C(=O)N(Cc2cccc(Br)c2)C2CCS(=O)(=O)C2)oc2ccc(F)cc12 (configuration not stated)	114.7	105.5	400.7	112.4	117.0	105.5
COc1ccc(CNC(=O)COC(=O)c2ccc(S(=O)(=O)N3CCCCC3)cc2)cc1	101.2	104.6	469.1	93.6	117.2	109.5
c1ccc(-c2nc(N3CCN(c4ccccc4)CC3)nc(-n3ccnc3)n2)cc1	20.3	58.6	426.9	126.9	?	243.5*[may fluoresce violet]
COc1ccc(OCC(=O)NNC(=S)NC(=O)C2CC2)cc1	99.4	110.0	362.3	102.1	92.4	107.0
Cc1ccc(NC(=O)c2cc(NC(=O)c3ccco3)ccc2N2CCCCC2)cc1	?	27.2*[may fluoresce violet]	199.2	89.5	?	371.2*[may fluoresce violet]
O=C(NCCc1nc2ccc(Cl)cc2[nH]1)C1CCC(=O)N(Cc2cccc(F)c2)C1 (configuration not stated)	106.6	92.8	67.4*	100.0	101.3	96.9
Cn1cccc1C(=O)NNC(=O)c1ccccc1Br	106.9	100.6	0.0*	111.2	102.5	96.9
COc1ccc(CCC(=O)Nc2nccs2)cc1OC	21.7	47.5*[may fluoresce violet]	266.3	94.2	?	198.1*[may fluoresce violet]
Cc1ccccc1/C(N)=N/OC(=O)c1ccc(F)cc1	90.5	97.2	366.2	102.6	97.0	100.4
Cc1nn(C(=O)c2ccco2)c(C)c1Sc1ccc(Br)cc1	103.8	98.9	175.9	104.2	103.4	118.1
OC1(c2ccc(F)cc2)CSC(=Nc2cccnc2)N1Cc1ccco1 (configuration not stated)	78.1	95.6	196.8	197.3*	70.6	94.6
S=C(Nc1ccc(Cl)cc1)Nc1ccc2cn[nH]c2c1	74.1	95.1	428.7	169.2*	64.7	85.4
COc1cc(/C=C/C(=O)c2ccc([N+](=O)[O-])o2)ccc1O	32.4	70.2	446.6	231.8*[may fluoresce violet]	?	161.2
CC(=O)c1ccc(N2CCN(CC(=O)Nc3ccc(N4CCOCC4)cc3)CC2)cc1	95.1	91.0	411.4	91.2	.	97.6
CCOC(=O)CCC(NC(=O)c1ccc(NCN2C(=O)CCC2=O)cc1)C(=O)OCC (configuration not stated)	102.8	102.1	454.9	99.8	100.6	99.3
NC(=O)CSc1nnc2sc3ccccc3n12	99.2	96.9	79.4*	96.8	108.8	99.6
Cc1ccc(OCc2ccc(C(=O)Nc3nccs3)o2)cc1C	?	14.7*[may fluoresce violet]	363.2	75.6	?	255.3*[may fluoresce violet]
COc1ccccc1N1CCN(CCN2C(=O)C3CCCN3C2=O)CC1 (configuration not stated)	92.9	103.5	467.8	87.8	98.2	104.4
COc1ccccc1OCC(=O)NC1CCCc2ccccc21 (configuration not stated)	93.1	101.4	405.4	91.7	87.3	99.1
CCOCCCNC(=O)/C(C#N)=C/c1ccc(-c2ccc(S(=O)(=O)N3CCOCC3)cc2)o1	100.5	101.0	196.5	89.5	96.1	98.4
O=C(N[C@H]1C/C=C\C[C@@H](CC(=O)N(CCO)Cc2ccccc2)C(=O)N2CCC[C@@H]2COC1=O)OCC1c2ccccc2-c2ccccc21	93.0	96.5	0.0*	92.0	96.4	100.5
O=C(NCCc1ccccc1)C(c1ccccc1F)N(C(=O)c1csnn1)C1CC1 (configuration not stated)	?	38.5*[may fluoresce violet]	245.7	61.9	?	216.6*[may fluoresce violet]

Assay outcomes as filed in PubChem BioAssay.
